Read-outs that look alike come from different tables or passages of the source.
What was measured:
[1] = test system: B16 melanoma cell line; details: 48 h exposure; cited from earlier work
[2] = test system: B16F10 mouse melanoma cell line; assay: MTT-based cytotoxicity test; format: cell-based; details: for EC50: read-out: Cytotoxicity EC50, B16F10, 24 h exposure, MTT, range 1 μM to 250 μM; for Cytotoxicity (in words): B16F10, 24 h, 1 μM to 250 μM
Outline: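 B16F10 cells were grown in D-MEM with 10% FCS, antibiotics and glutamine at 37 °C, 5% CO2. Cells were seeded at 2.5–3.0 × 10^4/mL and grown for 16–24 h. Compounds were added from DMSO/PBS (DMSO below 1% final) at 1–250 μM for 24 h, with octylthioglucoside as positive control. MTT was applied for 3 h, formazan was dissolved with SDS (pH 5.5) and read at 540 nm the next day. EC50 came from dose-response curves, run in triplicate.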

[3] = test system: Rabbit red blood cells; assay: Haemolytic activity test; format: cell-based; details: for EC50: 2 h, 37 °C; for Haemolytic activity (in words): 7 μM to 3.3 mM
Outline: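 Rabbit erythrocytes (2% in PBS) were tested in PBS alone or in PBS with 20% fetal bovine serum. Compounds were dissolved in DMSO, then PBS (DMSO at most 5% final) and tested from 7 μM to 3.3 mM. After 2 h at 37 °C, cells were pelleted at 700g for 10 min. Released haemoglobin was read at 540 nm. The value reported is the lowest concentration giving 50% haemolysis.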

[4] = DPH steady-state fluorescence anisotropy, membrane partitioning; format: physicochemical; details: for Membrane partition coefficient K (DPPC bilayers / aqueous phase): calculated with equation 2 from the depression of Tm, surfactant 0-20 μM; for Effect on phase transition temperature Tm of DPPC (in words): surfactant 0 to 20 μM, DPH-labelled DPPC vesicles
Outline: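 DPPC large unilamellar vesicles were made with DPH at a lipid:DPH molar ratio of 500:1 and surfactant at 0–20 μM, mixed in chloroform and dried. They were hydrated in water above 50 °C for 1 h and extruded 15 times at 50 °C. Anisotropy was read at λex 350/λem 452 nm while cooling from 50 °C to 20 °C at 0.2 °C/min. Tm was taken from anisotropy-temperature plots and K from the Tm shift (ΔHm 31.38 kJ·mol-1). Run in triplicate.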

[5] = test system: human erythrocytes; details: cited from earlier work
[6] = test system: B16F10 cells; details: cited from earlier work
[7] = test system: Rabbit red blood cells; details: at 3.3 mM (highest concentration), data reported previously ref 15; cited from earlier work
[8] = read-out: Haemolytic activity EC50 20 % serum, rabbit red blood cells, PBS containing 20% fetal bovine serum
[9] = read-out: Haemolytic activity EC50 without serum, rabbit red blood cells 2% in PBS, without serum
[10] = at 3.3 mM (highest concentration), without serum

For `OCC1OC(OCCC(F)(F)C(F)(F)C(F)(F)C(F)(F)C(F)(F)C(F)(F)C(F)(F)C(F)(F)C(F)(F)C(F)(F)F)C(O)C(O)C1O` [corresponding β-D-galactopyranoside], the “Toxicity at 50 μM (in words)” value [1] is given as “displayed some toxicity”.
With `CCCCCCCCCCCCCCO[C@H]1O[C@H](CO)[C@@H](O)[C@H](O)[C@H]1O` [α-13b] the EC50 [2] was 53 µM, the “Haemolysis, percentage in parentheses after >3.3 mM, 20 % serum” value ([3]; at 3.3 mM (highest concentration), 20 % serum) was 30% and the EC50 [3, 8] was greater than 3300 µM. It also gave an EC50 [3, 9] of 2500 µM.
In the case of `CCCCCCCCCCCCCCCCO[C@@H]1O[C@H](CO)[C@@H](O)[C@H](O)[C@H]1O` [β-13d, hexadecyl β-D-glucopyranoside], the “Membrane partition coefficient K (DPPC bilayers / aqueous phase)” value [4] is reported as 2.78×10^5 and the “Effect on phase transition temperature Tm of DPPC (in words)” value (“Effect” below) [4] is reported as “decreased linearly over the entire concentration range investigated”.
With `CCCCCCCCCCCCCCCCO[C@@H]1O[C@H](CO)[C@@H](O[C@H]2O[C@H](CO)[C@@H](O)[C@H](O)[C@H]2O)[C@H](O)[C@H]1O` [β-17b] the EC50 [2] was 67 µM, the “Haemolytic activity (in words)” value ([3]; rabbit red blood cells) was “most haemolytic compound under investigation” and the EC50 [3, 8] was 150 µM. For the same compound, the EC50 [3, 9] was 30 µM.
With `CCCCCCCCCCCCCCCCO[C@H]1O[C@H](CO)[C@@H](O)[C@H](O)[C@H]1O` [α-13d] the EC50 [2] was 70 µM, the “Haemolysis, percentage in parentheses after >3.3 mM, without serum” value (from here on “Haemolysis, percentage … without serum”) [3, 10] was 20% and the EC50 [3, 8] was greater than 3300 µM. The EC50 [3, 9] was greater than 3300 µM.
Compound `CCCCCCCCS[C@@H]1O[C@H](CO)[C@@H](O)[C@H](O)[C@H]1O` [OTG, Octylthioglucoside, reference compound] has an EC50 [2] greater than 250 µM, an EC50 [3, 8] of 3000 µM and an EC50 [3, 9] of 500 µM.
In the case of `CCCCCCCCCCCCO[C@@H]1O[C@H](CO)[C@@H](O[C@H]2O[C@H](CO)[C@@H](O)[C@H](O)[C@H]2O)[C@H](O)[C@H]1O` [C12 maltopyranoside], the “Lowest concentration causing lysis of human erythrocytes” value [5] is listed as 58 µM.
With `CCCCCCCCCCCCCCCCCCCO[C@H]1O[C@H](CO)[C@@H](O)[C@H](O)[C@H]1O` [α-13g, nonadecyl α-D-glucopyranoside] the “Cytotoxicity (in words)” value [2] was “did not show a cytotoxic effect”, the EC50 [2] was greater than 250 µM and the “Haemolytic activity (in words)” value ([3]; rabbit red blood cells) was “not haemolytic”. For the same compound, the EC50 [3, 8] was greater than 3300 µM and the EC50 [3, 9] was greater than 3300 µM.
For `CCCCCCCO[C@@H]1O[C@H](CO)[C@@H](O)[C@H](O)[C@H]1O` [β-13a, Heptyl-β-D-glucopyranoside], the “Cytotoxicity (in words)” value [2] was “insignificant”, the EC50 [2] was greater than 250 µM and the “Haemolytic activity (in words)” value ([3]; rabbit red blood cells) was “essentially nonhaemolytic”. For the same compound, the EC50 [3, 8] was greater than 3300 µM, the EC50 [3, 9] was greater than 3300 µM and the “Membrane partition coefficient K (DPPC bilayers / aqueous phase)” value [4] was 4.61×10^4. The “Effect” value [4] was “decreased the phase transition temperature of DPPC only slightly”.
For `OC[C@H]1O[C@@H](OCCC(F)(F)C(F)(F)C(F)(F)C(F)(F)C(F)(F)C(F)(F)C(F)(F)C(F)(F)C(F)(F)C(F)(F)F)[C@H](O)[C@@H](O)[C@@H]1O` [3,3,4,4,5,5,6,6,7,7,8,8,9,9,10,10,11,11,12,12,12-heneicosafluoro-dodecyl-β-D-glucopyranoside], the “Toxicity at 50 μM (in words)” value [1] is listed as “nontoxic”.
`CCCCCCCO[C@@H]1O[C@H](CO)[C@H](O)[C@H](O)[C@H]1O` [β-15a] showed an EC50 [2] greater than 250 µM, an EC50 [3, 8] greater than 3300 µM and an EC50 [3, 9] greater than 3300 µM.
For `CCCCCCCCCCCCCCCCCO[C@@H]1O[C@H](CO)[C@@H](O)[C@H](O)[C@H]1O` [β-13e], the “Apoptosis (in words)” value [6] is listed as “induced apoptosis” and the “Haemolysis, percentage in parentheses after >3.3 mM, 20 % serum” value [7] is listed as 5%.
For `CCCCCCCCCCCCCCCCO[C@@H]1O[C@H](CO)[C@H](O)[C@H](O)[C@H]1O` [β-15b, hexadecyl β-D-galactopyranoside], the EC50 [2] was greater than 250 µM, the “Haemolysis, percentage … without serum” value [3, 10] was 40% and the EC50 [3, 8] was greater than 3300 µM. For the same compound, the EC50 [3, 9] was greater than 3300 µM, the “Membrane partition coefficient K (DPPC bilayers / aqueous phase)” value [4] was 5.15×10^5 and the “Effect” value [4] was “linear decrease in Tm up to a surfactant concentration of 7 μM and an approximately constant Tm at concentrations ≥ 10 μM”.
For `CCCCCCCCCCCCCCCCCO[C@H]1O[C@H](CO)[C@@H](O)[C@H](O)[C@H]1O` [α-13e], the EC50 [2] was 37 µM, the “Haemolysis, percentage … without serum” value [3, 10] was 25% and the EC50 [3, 8] was greater than 3300 µM. For the same compound, the EC50 [3, 9] was greater than 3300 µM.

From article PMC2740628 (Colloids and surfaces. B, Biointerfaces, 2009)
